The results in this text go back to ChEMBL document CHEMBL1140369, “Synthesis and SAR of 2-carboxylic acid indoles as inhibitors of plasminogen activator inhibitor-1” (Bioorg Med Chem Lett, 2005).

The target in assay [1] is T1, Plasminogen activator inhibitor 1 (Homo sapiens, UniProt P05121). Briefly: Percentage inhibitory activity against Plasminogen activator inhibitor-1 at 100 uM. The procedure, abridged:
(§1)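 Recombinant human PAI-1 with compound, then tPA added; restored tPA cleavage of a chromogenic substrate read spectrophotometrically and reported as % inhibition at single concentration. Buffer pH 6.6: Na2HPO4 50 mM, NaCl 200 mM, EDTA 1 mM, no serum protein.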

The target in assay [2] is T1, Plasminogen activator inhibitor 1. Briefly: Percentage inhibitory activity against Plasminogen activator inhibitor-1 at 25 uM. The procedure, abridged:
as §1

The target is the same in assay [3]. Briefly: Percentage inhibitory activity against Plasminogen activator inhibitor-1 at 10 uM. The procedure, abridged: as §1
Assay [4] has the same target. Briefly: Inhibitory concentration against Plasminogen activator inhibitor-1 by antibody assay.

Structures are written as SMILES.

T1 sequence (P05121 whole entry): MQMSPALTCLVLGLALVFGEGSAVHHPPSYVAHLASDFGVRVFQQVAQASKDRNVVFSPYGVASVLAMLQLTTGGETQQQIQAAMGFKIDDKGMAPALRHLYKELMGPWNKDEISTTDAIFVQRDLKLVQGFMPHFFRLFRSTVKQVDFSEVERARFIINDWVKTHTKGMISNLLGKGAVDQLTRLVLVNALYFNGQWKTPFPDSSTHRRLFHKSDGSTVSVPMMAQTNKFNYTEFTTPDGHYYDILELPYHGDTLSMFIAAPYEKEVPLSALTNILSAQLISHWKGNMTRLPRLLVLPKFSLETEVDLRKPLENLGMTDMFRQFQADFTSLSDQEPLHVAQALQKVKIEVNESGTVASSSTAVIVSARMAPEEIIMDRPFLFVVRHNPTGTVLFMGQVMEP

In the case of `O=C(O)c1cc2cc(NS(=O)(=O)c3ccc(Cl)c(Cl)c3)ccc2n1Cc1ccccc1`, the Inhibition (commonly the relative decrease from the control value, in per cent) in assay [1] was found to be 62%.
Take `CC(C)(C)c1ccc(S(=O)(=O)Nc2ccc3c(c2)c(-c2ccccc2)c(C(=O)O)n3Cc2ccccc2)cc1`: the Inhibition in assay [2] came to 82%; in assay [3], 41%.
In the same order, the values of `CC(C)(C)c1ccc(Nc2ccc3c(c2)c(-c2ccccc2)c(C(=O)O)n3Cc2ccccc2)cc1` are 73% and 45%.
On to `O=C(O)c1c(-c2ccccc2)c2cc(NS(=O)(=O)c3ccccc3)ccc2n1Cc1ccc(-c2ccccc2)cc1`, for which the Inhibition in assay [2] was 87%; in assay [3] it was 79%.
The corresponding values for `CC(C)(C)c1ccc(Nc2ccc3c(c2)c(-c2ccccc2)c(C(=O)O)n3Cc2ccc(-c3ccccc3)cc2)cc1` are 80% and 52%.
For `O=C(O)c1cc2cc(NS(=O)(=O)c3ccccc3)ccc2n1Cc1ccccc1`, the Inhibition in assay [1] amounted to 32%.
`O=C(O)c1c(-c2ccccc2)c2cc(NS(=O)(=O)c3ccc(OC(F)(F)F)cc3)ccc2n1Cc1ccccc1`: the results for the Inhibition in assay [2] and in assay [3] were 81% and 33%, respectively.
In the same order, the values of `Cn1c(C(=O)O)c(-c2ccccc2)c2cc(NS(=O)(=O)c3ccc(-c4ccccc4)cc3)ccc21` are 68% and 11%.
The corresponding values for `O=C(Nc1ccc2c(c1)c(-c1ccccc1)c(C(=O)O)n2Cc1ccccc1)Nc1ccc(F)cc1F` are 61% and 27%.
On to `O=C(O)c1c(-c2ccccc2)c2cc(-n3cccc3)ccc2n1Cc1ccccc1`, for which the Inhibition in assay [2] came out at 69%; in assay [3], 12%.
With `O=C(Nc1ccc(Cl)c(Cl)c1)c1ccc(CNc2cc([N+](=O)[O-])ccc2C(=O)O)cc1`, the Inhibition in assay [2] worked out at 51%; in assay [3] it was 3%; in assay [1] it was 74%. In assay [4], the midpoint of inhibition, the IC50, lay at 17.8 µM.
Regarding `O=C(Nc1ccc2c(c1)c(-c1ccccc1)c(C(=O)O)n2Cc1ccccc1)c1ccc(F)cc1F`, the Inhibition is 43% in assay [2] and 24% in assay [3].
In the same order, the values of `O=C(O)c1c(-c2ccccc2)c2cc(NS(=O)(=O)c3cccc4cccnc34)ccc2n1Cc1ccccc1` are 43% and 8%.
The corresponding values for `Cc1cccc(Nc2ccc3c(c2)c(-c2ccccc2)c(C(=O)O)n3Cc2ccccc2)c1` are 69% and 24%.
The corresponding values for `Cn1c(C(=O)O)c(-c2ccccc2)c2cc(NS(=O)(=O)c3ccc(OC(F)(F)F)cc3)ccc21` are 19% and 0%.
Compound `CCCCS(=O)(=O)Nc1ccc2c(c1)cc(C(=O)O)n2Cc1ccccc1` displayed an Inhibition in assay [1] of 14%.
As for `Cn1c(C(=O)O)c(-c2ccccc2)c2cc(NS(=O)(=O)c3ccc(C(C)(C)C)cc3)ccc21`, the Inhibition came to 46% in assay [2] and 5% in assay [3].
The corresponding values for `Cc1ccc(C)n1-c1ccc2c(c1)c(-c1ccccc1)c(C(=O)O)n2Cc1ccccc1` are 83% and 23%.
The corresponding values for `O=C(O)c1c(-c2ccccc2)c2cc(Nc3ccc(-c4ccccc4)cc3)ccc2n1Cc1ccccc1` are 71% and 36%.
Take `O=C(O)C(=O)c1cn(Cc2ccccc2)c2ccc(-c3ccc(OC(F)(F)F)cc3)cc12`: the figures for the Inhibition in assay [2], in assay [3] and in assay [1] were 47%, 0% and 83%, respectively.
For `Cn1c(C(=O)O)c(-c2ccccc2)c2cc(NS(=O)(=O)c3cccc4cccnc34)ccc21`, the Inhibition in assay [2] was 1%; in assay [3] it was 0%.
The corresponding values for `O=C(O)c1c(-c2ccccc2)c2cc(NS(=O)(=O)c3ccc(-c4ccccc4)cc3)ccc2n1Cc1ccccc1` are 61% and 44%.
For the compound `O=C(O)c1cc2cc(NS(=O)(=O)c3ccc(-c4ccccc4)cc3)ccc2n1Cc1ccccc1`, the Inhibition is 49% in assay [2] and 64% in assay [1]. In addition, the IC50 (usually the concentration that gives 50% inhibition) in assay [4] worked out at 63.1 µM.
